# Measured values from publication PMC5084759 (British Journal of Haematology, 2016).
# Experiments:
# [1] = Single-dose plasma pharmacokinetics of oral ixazomib; format: in vivo, human; details: for Total AUC0-last, geometric mean (% CV): single 3 mg oral dose
# Outline: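 Groups were CrCl ≥90 or <30 ml/min (Cockcroft–Gault) or on haemodialysis. Each patient took a single oral 3 mg dose fasted with about 240 ml water. Plasma was sampled pre-dose to 336 h and assayed by LC-MS/MS (0·5–500 ng/ml). Cmax and AUC0-last came from non-compartmental analysis. Group ratios of geometric means (90% CI) came from ANOVA on log-transformed parameters, with normal function as reference.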
# [2] = Haemodialysis clearance, pre- and post-dialyser plasma samples in ESRD patients; format: in vivo, human
# [3] = Safety and tolerability: adverse events; format: in vivo, human; details: for On-study deaths: first dose to 30 d after last dose
# Outline: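 The safety population was all patients given ≥1 dose: a single 3 mg dose in Part A, then optional Part B dosing at 4, 3 or 2·3 mg on days 1, 8 and 15 of 28-d cycles, with or without dexamethasone. AEs, including SAEs, were recorded throughout treatment up to 30 d after the last dose and graded by NCI CTCAE v4.03.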
# [4] = tested on: relapsed and/or refractory multiple myeloma; test: Myeloma disease response; format: in vivo, human
# Outline: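 Part B dosing was oral ixazomib 4, 3 or 2·3 mg on days 1, 8 and 15 of 28-d cycles. Some patients also received dexamethasone 40 mg (20 mg if >75 years) on days 1, 8, 15 and 22 at investigator discretion. Investigators assessed response by IMWG uniform criteria across all cycles, with one bone marrow assessment to document CR. DOR ran from first CR/VGPR/PR to first progression.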
# [5] = Stability of ixazomib in dialysate fluid; format: physicochemical; details: dialysate fluid used in haemodialysis
# [6] = CrCl 30-89 ml/min; ref Gupta et al, 2015b; cited from earlier work
# [7] = ref Gupta et al, 2013; cited from earlier work
# [8] = tested on: CYP3A; details: supra-therapeutic concentrations; ref unpublished observations; cited from earlier work
# [9] = tested on: CYP1A2; details: supra-therapeutic concentrations; ref unpublished observations; cited from earlier work
# [10] = severe RI/ESRD patients versus patients with normal renal function
smiles,measurement,setting,value
CC(C)C[C@H](NC(=O)CNC(=O)c1cc(Cl)ccc1Cl)B(O)O [ixazomib],"Total systemic exposure, higher versus normal renal function",[1]; [10],39%
same,"Unbound systemic exposure, higher versus normal renal function",[1]; [10],38%
same,"Total AUC0-last, geometric mean (% CV)",[1]; ESRD (n = 6),783 (35) h·ng/ml
same,"Total AUC0-last, geometric mean (% CV)",[1]; normal renal function (n = 15),575 (38) ^c h·ng/ml
same,"Total AUC0-last, geometric mean (% CV)",[1]; severe RI (n = 10),813 (51) ^d h·ng/ml
same,Haemodialysis clearance as share of overall systemic clearance,[2]; ESRD patients requiring haemodialysis,less than 10%
same,Ixazomib concentrations in pre- versus post-dialyser samples,"[2]; ESRD patients, 4-h haemodialysis session about 24-28 h after dose",similar
same,clearance,"[2]; human, plasma, oral, 3 mg",< 2 mL/min
same,Any TEAE,[3]; ESRD (N = 7),6 (86) n (%)
same,"Any TEAE, Grade ≥3",[3]; ESRD (N = 7),4 (57) n (%)
same,Drug-related SAE,[3]; ESRD (N = 7),0 n (%)
same,SAE,[3]; ESRD (N = 7),3 (43) n (%)
same,Study drug-related TEAE,[3]; ESRD (N = 7),4 (57) n (%)
same,"Study drug-related TEAE, Grade ≥3",[3]; ESRD (N = 7),1 (14) n (%)
same,TEAE resulting in ixazomib discontinuation,[3]; ESRD (N = 7),0 n (%)
same,TEAE resulting in ixazomib dose reduction,[3]; ESRD (N = 7),0 n (%)
same,TEAE: Anaemia,[3]; ESRD (N = 7),2 (29) n (%)
same,TEAE: Arthralgia,[3]; ESRD (N = 7),1 (14) n (%)
same,TEAE: Constipation,[3]; ESRD (N = 7),1 (14) n (%)
same,TEAE: Diarrhoea,[3]; ESRD (N = 7),1 (14) n (%)
same,TEAE: Dizziness,[3]; ESRD (N = 7),1 (14) n (%)
same,TEAE: Dyspnoea,[3]; ESRD (N = 7),1 (14) n (%)
same,TEAE: Fatigue,[3]; ESRD (N = 7),1 (14) n (%)
same,TEAE: Hypotension,[3]; ESRD (N = 7),1 (14) n (%)
same,TEAE: Nausea,[3]; ESRD (N = 7),2 (29) n (%)
same,TEAE: Peripheral oedema,[3]; ESRD (N = 7),0 n (%)
same,TEAE: URT infection,[3]; ESRD (N = 7),1 (14) n (%)
same,TEAE: Vomiting,[3]; ESRD (N = 7),2 (29) n (%)
same,On-study deaths,[3]; ESRD (N = 7),1 (14) n (%)
same,Dose reductions for ixazomib or dexamethasone,[3]; ESRD group,no dose reductions
same,Incidence of AE anaemia,[3]; ESRD group,29%
same,Incidence of grade ≥3 AEs,[3]; ESRD group,57%
same,Incidence of serious AEs,[3]; ESRD group,43%
same,"On-study deaths, number",[3]; ESRD group,1
same,Investigator-attributed drug-related anaemia,[3]; ESRD patients,0%
same,Incidence of TEAE anaemia,[3]; all 41 patients,22%
same,Incidence of TEAE diarrhoea,[3]; all 41 patients,39%
same,Incidence of TEAE fatigue,[3]; all 41 patients,29%
same,Incidence of TEAE nausea,[3]; all 41 patients,34%
same,Incidence of TEAE vomiting,[3]; all 41 patients,32%
same,Incidence of grade ≥3 TEAE anaemia,[3]; all 41 patients,15%
same,Incidence of grade ≥3 TEAE decreased platelet count,[3]; all 41 patients,7%
same,Incidence of grade ≥3 TEAE hypotension,[3]; all 41 patients,7%
same,Patients with a TEAE of any grade,[3]; all 41 patients,95%
same,Patients who developed peripheral neuropathy,[3]; all 41 patients (six patients),15%
same,Incidence of study drug-related TEAE diarrhoea,[3]; all patients,29%
same,Incidence of study drug-related TEAE nausea,[3]; all patients,29%
same,"On-study deaths, number",[3]; all patients,three
same,Patients with at least 1 TEAE,[3]; four patients with solid tumours (three patients),75%
same,Any TEAE,[3]; normal renal function (N = 20),19 (95) n (%)
same,"Any TEAE, Grade ≥3",[3]; normal renal function (N = 20),9 (45) n (%)
same,Drug-related SAE,[3]; normal renal function (N = 20),3 (15) n (%)
same,SAE,[3]; normal renal function (N = 20),3 (15) n (%)
same,Study drug-related TEAE,[3]; normal renal function (N = 20),16 (80) n (%)
same,"Study drug-related TEAE, Grade ≥3",[3]; normal renal function (N = 20),7 (35) n (%)
same,TEAE resulting in ixazomib discontinuation,[3]; normal renal function (N = 20),2 (10) n (%)
same,TEAE resulting in ixazomib dose reduction,[3]; normal renal function (N = 20),4 (20) n (%)
same,TEAE: Anaemia,[3]; normal renal function (N = 20),1 (5) n (%)
same,TEAE: Arthralgia,[3]; normal renal function (N = 20),3 (15) n (%)
same,TEAE: Constipation,[3]; normal renal function (N = 20),5 (25) n (%)
same,TEAE: Diarrhoea,[3]; normal renal function (N = 20),9 (45) n (%)
same,TEAE: Dizziness,[3]; normal renal function (N = 20),1 (5) n (%)
same,TEAE: Dyspnoea,[3]; normal renal function (N = 20),2 (10) n (%)
same,TEAE: Fatigue,[3]; normal renal function (N = 20),5 (25) n (%)
same,TEAE: Hypotension,[3]; normal renal function (N = 20),1 (5) n (%)
same,TEAE: Nausea,[3]; normal renal function (N = 20),7 (35) n (%)
same,TEAE: Peripheral oedema,[3]; normal renal function (N = 20),2 (10) n (%)
same,TEAE: URT infection,[3]; normal renal function (N = 20),5 (25) n (%)
same,TEAE: Vomiting,[3]; normal renal function (N = 20),6 (30) n (%)
same,On-study deaths,[3]; normal renal function (N = 20),0 n (%)
same,AEs leading to ixazomib discontinuations,[3]; normal renal function group,10%
same,AEs leading to ixazomib dose reductions,[3]; normal renal function group,20%
same,Incidence of AE anaemia,[3]; normal renal function group,5%
same,Incidence of grade ≥3 AEs,[3]; normal renal function group,45%
same,Incidence of serious AEs,[3]; normal renal function group,15%
same,Investigator-attributed drug-related anaemia,[3]; normal renal function group,5%
same,Any TEAE,[3]; severe RI (N = 14),14 (100) n (%)
same,"Any TEAE, Grade ≥3",[3]; severe RI (N = 14),11 (79) n (%)
same,Drug-related SAE,[3]; severe RI (N = 14),2 (14) n (%)
same,SAE,[3]; severe RI (N = 14),6 (43) n (%)
same,Study drug-related TEAE,[3]; severe RI (N = 14),12 (86) n (%)
same,"Study drug-related TEAE, Grade ≥3",[3]; severe RI (N = 14),7 (50) n (%)
same,TEAE resulting in ixazomib discontinuation,[3]; severe RI (N = 14),4 (29) n (%)
same,TEAE resulting in ixazomib dose reduction,[3]; severe RI (N = 14),4 (29) n (%)
same,TEAE: Anaemia,[3]; severe RI (N = 14),6 (43) n (%)
same,TEAE: Arthralgia,[3]; severe RI (N = 14),2 (14) n (%)
same,TEAE: Constipation,[3]; severe RI (N = 14),3 (21) n (%)
same,TEAE: Diarrhoea,[3]; severe RI (N = 14),6 (43) n (%)
same,TEAE: Dizziness,[3]; severe RI (N = 14),4 (29) n (%)
same,TEAE: Dyspnoea,[3]; severe RI (N = 14),3 (21) n (%)
same,TEAE: Fatigue,[3]; severe RI (N = 14),6 (43) n (%)
same,TEAE: Hypotension,[3]; severe RI (N = 14),3 (21) n (%)
same,TEAE: Nausea,[3]; severe RI (N = 14),5 (36) n (%)
same,TEAE: Peripheral oedema,[3]; severe RI (N = 14),4 (29) n (%)
same,TEAE: URT infection,[3]; severe RI (N = 14),1 (7) n (%)
same,TEAE: Vomiting,[3]; severe RI (N = 14),5 (36) n (%)
same,On-study deaths,[3]; severe RI (N = 14),2 (14) n (%)
same,AEs leading to ixazomib discontinuations,[3]; severe RI group,29%
same,AEs leading to ixazomib dose reductions,[3]; severe RI group,29%
same,Incidence of AE anaemia,[3]; severe RI group,43%
same,Incidence of grade ≥3 AEs,[3]; severe RI group,79%
same,Incidence of serious AEs,[3]; severe RI group,43%
same,Investigator-attributed drug-related anaemia,[3]; severe RI group,29%
same,"On-study deaths, number",[3]; severe RI group,2
same,Any TEAE,[3]; total (N = 41),39 (95) n (%)
same,"Any TEAE, Grade ≥3",[3]; total (N = 41),24 (59) n (%)
same,Drug-related SAE,[3]; total (N = 41),5 (12) n (%)
same,SAE,[3]; total (N = 41),12 (29) n (%)
same,Study drug-related TEAE,[3]; total (N = 41),32 (78) n (%)
same,"Study drug-related TEAE, Grade ≥3",[3]; total (N = 41),15 (37) n (%)
same,TEAE resulting in ixazomib discontinuation,[3]; total (N = 41),6 (15) n (%)
same,TEAE resulting in ixazomib dose reduction,[3]; total (N = 41),8 (20) n (%)
same,TEAE: Anaemia,[3]; total (N = 41),9 (22) n (%)
same,TEAE: Arthralgia,[3]; total (N = 41),6 (15) n (%)
same,TEAE: Constipation,[3]; total (N = 41),9 (22) n (%)
same,TEAE: Diarrhoea,[3]; total (N = 41),16 (39) n (%)
same,TEAE: Dizziness,[3]; total (N = 41),6 (15) n (%)
same,TEAE: Dyspnoea,[3]; total (N = 41),6 (15) n (%)
same,TEAE: Fatigue,[3]; total (N = 41),12 (29) n (%)
same,TEAE: Hypotension,[3]; total (N = 41),5 (12) n (%)
same,TEAE: Nausea,[3]; total (N = 41),14 (34) n (%)
same,TEAE: Peripheral oedema,[3]; total (N = 41),6 (15) n (%)
same,TEAE: URT infection,[3]; total (N = 41),7 (17) n (%)
same,TEAE: Vomiting,[3]; total (N = 41),13 (32) n (%)
same,On-study deaths,[3]; total (N = 41),3 (7) n (%)
same,Patients with a response,[4]; normal renal function or ESRD groups (3 and 4 response-evaluable),no patients
same,Patients with a PR,"[4]; severe RI, 11 response-evaluable",five
same,Stability in dialysate,[5],instability
same,Ixazomib clearance in patients with mild or moderate RI,[6],not altered
same,PK interaction between ixazomib and dexamethasone,[7],no PK interaction
same,Contribution to in vitro metabolism of ixazomib,[8],primary contributors
same,Contribution to in vitro metabolism of ixazomib,[9],primary contributors
